The structures appear in SMILES notation. pIC50: −log10 of the molar value. Calls of active or inactive are those of the source. The calls are words filed in the database; no cut-off is given here.

Drawing on ChEMBL document CHEMBL4052637, “Discovery and Characterization of R/S-N-3-Cyanophenyl-N'-(6-tert-butoxycarbonylamino-3,4-dihydro-2,2-dimethyl-2H-1-benzopyran-4-yl)urea, a New Histone Deacetylase Class III Inhibitor Exerting Antiproliferative Activity against Cancer Cell Lines” (J Med Chem, 2017), this text covers Activity, fold change (FC) and IC50 for two compounds.

One test concerns U-373MG ATCC. Kind of test: Cell cycle arrest in human U373 cells assessed as accumulation at sub-G1 phase at 2 uM after 24 to 48 hrs by propidium iodide staining-based flow cytometry. In kind it is functional. An outline of the steps:
(§1)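 Cells were exposed to compound at the IC50 for each line from the 72 h MTT assay, or to a reference HDAC inhibitor at 2 μM. Cell cycle distribution was analyzed after 24 and 48 h. Results are mean ± SD of three independent experiments, with p values against control cells.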
(In general: Flow cytometry measures light scatter and fluorescence of single cells or particles in a stream.)

The test system of test [1] is Hs 683. Put plainly: Cell cycle arrest in human Hs683 cells assessed as accumulation at G1 phase at 2 uM after 24 to 48 hrs by propidium iodide staining-based flow cytometry. Type of test: functional. An outline of the steps: as §1
Test [2] addresses T1, NAD-dependent protein deacetylase sirtuin-1 (Homo sapiens) (UniProt Q96EB6).
T1 sequence (whole entry): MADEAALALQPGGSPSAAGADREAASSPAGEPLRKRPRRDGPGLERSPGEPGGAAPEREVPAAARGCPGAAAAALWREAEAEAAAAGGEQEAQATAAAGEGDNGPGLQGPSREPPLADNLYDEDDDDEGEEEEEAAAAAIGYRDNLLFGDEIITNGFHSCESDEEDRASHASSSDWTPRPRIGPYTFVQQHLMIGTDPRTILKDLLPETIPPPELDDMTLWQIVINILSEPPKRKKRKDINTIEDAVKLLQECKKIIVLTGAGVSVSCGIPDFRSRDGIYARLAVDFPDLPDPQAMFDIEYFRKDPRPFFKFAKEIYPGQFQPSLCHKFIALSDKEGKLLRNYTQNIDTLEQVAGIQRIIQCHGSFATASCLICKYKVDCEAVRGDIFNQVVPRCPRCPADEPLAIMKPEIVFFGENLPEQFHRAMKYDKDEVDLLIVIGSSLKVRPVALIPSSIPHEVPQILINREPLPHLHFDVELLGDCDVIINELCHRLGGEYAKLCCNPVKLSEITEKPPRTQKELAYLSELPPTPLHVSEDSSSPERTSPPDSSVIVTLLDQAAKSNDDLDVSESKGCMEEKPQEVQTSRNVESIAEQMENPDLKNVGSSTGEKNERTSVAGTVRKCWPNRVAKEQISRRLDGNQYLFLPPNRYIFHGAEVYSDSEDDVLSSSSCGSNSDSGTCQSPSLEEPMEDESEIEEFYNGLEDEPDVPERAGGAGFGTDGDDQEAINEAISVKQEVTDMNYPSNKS
Kind of test: Inhibition of SIRT1 in human U373 cells assessed as increase of histone H4 acetylation at 2 uM after 8 hrs by Western blotting method relative to control. Type of test: cell-based. Background: A western blot detects proteins with antibodies after separation by electrophoresis.

Test [3] addresses T1, NAD-dependent protein deacetylase sirtuin-1 (Homo sapiens). Kind of test: Inhibition of SIRT1 in human Hs683 cells assessed as increase of histone H4 acetylation at 2 uM after 8 hrs by Western blotting method relative to control. Type of test: cell-based.
Test [4] concerns the target T2, NAD-dependent protein deacetylase sirtuin-2 (Homo sapiens) (UniProt Q8IXJ6).
T2 sequence (whole entry): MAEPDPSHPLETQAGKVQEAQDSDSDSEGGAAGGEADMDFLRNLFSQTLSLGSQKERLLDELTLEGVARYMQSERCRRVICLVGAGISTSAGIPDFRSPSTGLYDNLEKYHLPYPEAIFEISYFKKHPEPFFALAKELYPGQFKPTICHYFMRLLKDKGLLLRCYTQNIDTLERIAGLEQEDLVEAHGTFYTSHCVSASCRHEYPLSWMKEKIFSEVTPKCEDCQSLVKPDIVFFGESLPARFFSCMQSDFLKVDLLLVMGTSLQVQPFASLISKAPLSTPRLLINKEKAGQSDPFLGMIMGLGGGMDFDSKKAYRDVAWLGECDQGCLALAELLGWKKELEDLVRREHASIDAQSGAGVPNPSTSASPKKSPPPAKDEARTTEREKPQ
Put plainly: Inhibition of SIRT2 in human Hs683 cells assessed as increase of alpha-tubulin acetylation at 2 uM after 8 hrs by Western blotting method relative to control. Type of test: cell-based.

For test [5], the target named is T2, NAD-dependent protein deacetylase sirtuin-2 (Homo sapiens). Kind of test: Inhibition of SIRT2 in human U373 cells assessed as increase of alpha-tubulin acetylation at 2 uM after 8 hrs by Western blotting method relative to control. In kind it is cell-based.
For test [6], the system named is Hs 683. Put plainly: Cell cycle arrest in human Hs683 cells assessed as accumulation at sub-G1 phase at 2 uM after 24 to 48 hrs by propidium iodide staining-based flow cytometry. Type of test: functional. An outline of the steps:
as §1

The target in test [7] is T3, NAD-dependent protein deacetylase sirtuin-2 (Homo sapiens, UniProt Q8IXJ6).
T3 sequence (Q8IXJ6 whole entry): T2 sequence (whole entry)
Kind of test: Inhibition of N-terminal His-tagged recombinant human SIRT-2 expressed in Escherichia coli using Fluor-de-Lys-SIRT1 as substrate after 15 mins by fluorescence assay.

For test [8], the target named is NAD-dependent protein deacetylase sirtuin-3, mitochondrial (Homo sapiens, UniProt Q9NTG7). Put plainly: Inhibition of N-terminal His-tagged recombinant human SIRT-3 expressed in Escherichia coli using Fluor-de-Lys-SIRT1 as substrate after 15 mins by fluorescence assay.
Chain of NAD-dependent protein deacetylase sirtuin-3, mitochondrial (Q9NTG7 whole entry): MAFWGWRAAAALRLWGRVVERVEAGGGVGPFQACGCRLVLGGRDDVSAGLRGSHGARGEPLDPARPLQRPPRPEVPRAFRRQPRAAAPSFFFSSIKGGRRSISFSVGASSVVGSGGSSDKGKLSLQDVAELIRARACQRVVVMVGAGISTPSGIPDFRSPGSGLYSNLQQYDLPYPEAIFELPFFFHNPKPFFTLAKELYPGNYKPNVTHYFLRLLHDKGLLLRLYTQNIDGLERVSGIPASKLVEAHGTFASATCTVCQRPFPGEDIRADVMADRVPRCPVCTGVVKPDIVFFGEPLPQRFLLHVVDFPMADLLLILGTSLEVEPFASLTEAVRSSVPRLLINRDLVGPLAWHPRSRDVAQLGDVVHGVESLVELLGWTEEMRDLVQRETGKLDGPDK

With `O=C(CCCCCCC(=O)Nc1ccccc1)NO`, the result in the test with U-373MG ATCC, in the test with Hs 683 [1] and with Hs 683 [6] was Active. The fold change (FC) worked out at 7.9 in [2], 12.6 in test [3], 18.7 in test [4] and 18.6 in test [5].

For orientation: pIC50 means the negative decadic logarithm of the IC50, by convention in mol/L. For `Cc1ccc(C(=O)Nc2ccc(S(=O)(=O)O)c3cc(S(=O)(=O)O)cc(S(=O)(=O)O)c23)cc1NC(=O)c1cccc(NC(=O)Nc2cccc(C(=O)Nc3cc(C(=O)Nc4ccc(S(=O)(=O)O)c5cc(S(=O)(=O)O)cc(S(=O)(=O)O)c45)ccc3C)c2)c1` [SURAMIN], the pIC50 in [7] was 4.89; in test [8], < 3.70.
